Source: ChEMBL document CHEMBL3046016, “Antifeedant and growth inhibitory effects of some neo-clerodane diterpenoids isolated from Clerodendron species (Verbenaceae) on Earias vitella and Spodoptera litura” (2003)

Tests used:
Type in all cases: functional
Spodoptera litura [1] = assay: Insecticidal activity against adult Spodoptera litura in compound-treated castor leaves assessed as adult emergence at 10 ug/cm2 relative to control
Earias vittella [2] = assay: Insecticidal activity against male adult Earias vitella assessed as adult longevity time at 5 ug/cm3 administered through artificial diet containing Abelmoschus esculentus seed powder (reference value: 8.2 +/- 0.4 days)
Spodoptera litura [3] = assay: Antifeedant activity against third-instar larval stage of Spodoptera litura in compound-treated castor leaves assessed as decrease in diet consumption at 10 ug/cm2 after 24 hr by no-choice leaf disk assay relative to acetone-treated control; set-up: scale not given: the % may be the effect or the level left
How it was run: (§1)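 Larvae were reared on castor leaves at 25 ± 2 °C. In a no-choice test, compound in acetone was painted on the abaxial side of castor leaf disks and air-dried. Five freshly molted third-instar larvae, starved 4 h, were placed per Petri dish with wet cotton. There were five replicates. After 24 h, consumed leaf area was read on a leaf area meter. %AF = 100 − (treated/control)×100.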

Earias vittella [4] = assay: Insecticidal activity against third-instar larval stage of Earias vitella assessed as total larval duration time at 10 ug/cm3 administered through artificial diet containing Abelmoschus esculentus seed powder (reference value: 8.2 +/- 0.48 days)
Earias vittella [5] = assay: Insecticidal activity against third-instar larval stage of Earias vitella assessed as larval mortality at 10 ug/cm3 administered through artificial diet containing Abelmoschus esculentus seed powder (reference value: 4%)
Spodoptera litura [6] = assay: Insecticidal activity against third-instar larval stage of Spodoptera litura in compound-treated castor leaves assessed as larval mortality at 5 ug/cm2 relative to control
Earias vittella [7] = assay: Insecticidal activity against third-instar larval stage of Earias vitella assessed as total larval duration time at 5 ug/cm3 administered through artificial diet containing Abelmoschus esculentus seed powder (reference value: 8.2 +/- 0.48 days)
Spodoptera litura [8] = assay: Insecticidal activity against pupal stage of Spodoptera litura in compound-treated castor leaves assessed as pupal mortality at 5 ug/cm2 relative to control
Spodoptera litura [9] = assay: Insecticidal activity against adult Spodoptera litura in compound-treated castor leaves assessed as adult emergence at 5 ug/cm2 relative to control
Earias vittella [10] = assay: Insecticidal activity against adult Earias vitella assessed as adult deformity at 5 ug/cm3 administered through artificial diet containing Abelmoschus esculentus seed powder (reference value: 4%)
Earias vittella [11] = assay: Insecticidal activity against third-instar larval stage of Earias vitella assessed as larval mortality at 5 ug/cm3 administered through artificial diet containing Abelmoschus esculentus seed powder (reference value: 4%)
Earias vittella [12] = assay: Insecticidal activity against male adult Earias vitella assessed as adult longevity time at 10 ug/cm3 administered through artificial diet containing Abelmoschus esculentus seed powder (reference value: 8.2 +/- 0.4 days)
Earias vittella [13] = assay: Insecticidal activity against female adult Earias vitella assessed as adult longevity time at 10 ug/cm3 administered through artificial diet containing Abelmoschus esculentus seed powder (reference value: 8.6 +/- 0.48 days)
Earias vittella [14] = assay: Insecticidal activity against pupal stage of Earias vitella assessed as pupal weight at 5 ug/cm3 administered through artificial diet containing Abelmoschus esculentus seed powder (reference value: 88.2 +/- 4.01 mg)
Spodoptera litura [15] = assay: Insecticidal activity against pupal stage of Spodoptera litura in compound-treated castor leaves assessed as pupal weight at 5 ug/cm2 (reference value: 302.4 +/- 5.9 mg)
Spodoptera littoralis [16] = assay: Antifeedant activity against Spodoptera littoralis assessed as decrease in diet consumption at 50 ppm after 2 hr by leaf disk assay relative to control; set-up: scale not given: the % may be the effect or the level left
Spodoptera litura [17] = assay: Insecticidal activity against pupal stage of Spodoptera litura in compound-treated castor leaves assessed as pupal duration time at 5 ug/cm2 (reference value: 9.2 +/- 0.74 days)
Spodoptera litura [18] = assay: Insecticidal activity against pupal stage of Spodoptera litura in compound-treated castor leaves assessed as pupal duration time at 10 ug/cm2 (reference value: 9.2 +/- 0.74 days)
Earias vittella [19] = assay: Insecticidal activity against pupal stage of Earias vitella assessed as pupal duration time at 10 ug/cm3 administered through artificial diet containing Abelmoschus esculentus seed powder (reference value: 6.4 +/- 0.21 days)
Spodoptera litura [20] = assay: Insecticidal activity against pupal stage of Spodoptera litura in compound-treated castor leaves assessed as pupal weight at 10 ug/cm2 (reference value: 302.4 +/- 5.9 mg)
Spodoptera litura [21] = assay: Insecticidal activity against pupal stage of Spodoptera litura in compound-treated castor leaves assessed as pupal mortality at 10 ug/cm2 relative to control
Earias vittella [22] = assay: Insecticidal activity against pupal stage of Earias vitella assessed as pupal mortality at 5 ug/cm3 administered through artificial diet containing Abelmoschus esculentus seed powder (reference value: 8%)
Spodoptera litura [23] = assay: Insecticidal activity against male adult Spodoptera litura in compound-treated castor leaves assessed as adult longevity time at 10 ug/cm2 (reference value: 9.4 +/- 0.48 days)
Spodoptera litura [24] = assay: Antifeedant activity against third-instar larval stage of Spodoptera litura in compound-treated castor leaves assessed as decrease in diet consumption at 5 ug/cm2 after 24 hr by no-choice leaf disk assay relative to acetone-treated control; set-up: scale not given: the % may be the effect or the level left; how it was run: as §1
Earias vittella [25] = assay: Insecticidal activity against female adult Earias vitella assessed as adult longevity time at 5 ug/cm3 administered through artificial diet containing Abelmoschus esculentus seed powder (reference value: 8.6 +/- 0.48 days)
Spodoptera litura [26] = assay: Insecticidal activity against third-instar larval stage of Spodoptera litura in compound-treated castor leaves assessed as larval mortality at 10 ug/cm2 relative to control
Spodoptera litura [27] = assay: Insecticidal activity against male adult Spodoptera litura in compound-treated castor leaves assessed as adult longevity time at 5 ug/cm2 (reference value: 9.4 +/- 0.48 days)
Spodoptera litura [28] = assay: Insecticidal activity against adult Spodoptera litura in compound-treated castor leaves assessed as adult deformity at 10 ug/cm2 relative to control
Earias vittella [29] = assay: Antifeedant activity against third-instar larval stage of Earias vitella assessed as decrease in diet consumption at 10 ug/cm3 administered through artificial diet containing Abelmoschus esculentus seed powder after 24 hr relative to acetone-treated control; set-up: scale not given: the % may be the effect or the level left
How it was run: (§2)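 Artificial diet was modified Klein medium with bhendi (Abelmoschus esculentus) seed powder in place of alfalfa. Compound in acetone was mixed into bhendi meal 12 h before diet preparation so the solvent evaporated. One 3 g diet cube was given to five freshly molted third-instar larvae in a muslin-covered container. After 24 h the cubes were weighed. %AF = 100 − (treated/control)×100.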

Spodoptera litura [30] = assay: Insecticidal activity against female adult Spodoptera litura in compound-treated castor leaves assessed as adult longevity time at 10 ug/cm2 (reference value: 10 +/- 0.63 days)
Spodoptera litura [31] = assay: Insecticidal activity against female adult Spodoptera litura in compound-treated castor leaves assessed as adult longevity time at 5 ug/cm2 (reference value: 10 +/- 0.63 days)
Spodoptera litura [32] = assay: Insecticidal activity against third-instar larval stage of Spodoptera litura in compound-treated castor leaves assessed as total larval duration time at 10 ug/cm2 (reference value: 12.4 +/- 0.48 days)
Earias vittella [33] = assay: Insecticidal activity against pupal stage of Earias vitella assessed as pupal duration time at 5 ug/cm3 administered through artificial diet containing Abelmoschus esculentus seed powder (reference value: 6.4 +/- 0.21 days)
Earias vittella [34] = assay: Insecticidal activity against pupal stage of Earias vitella assessed as pupal weight at 10 ug/cm3 administered through artificial diet containing Abelmoschus esculentus seed powder (reference value: 88.2 +/- 4.01 mg)
Earias vittella [35] = assay: Insecticidal activity against adult Earias vitella assessed as adult deformity at 10 ug/cm3 administered through artificial diet containing Abelmoschus esculentus seed powder (reference value: 4%)
Earias vittella [36] = assay: Antifeedant activity against third-instar larval stage of Earias vitella assessed as decrease in diet consumption at 5 ug/cm3 administered through artificial diet containing Abelmoschus esculentus seed powder after 24 hr relative to acetone-treated control; set-up: scale not given: the % may be the effect or the level left; how it was run: as §2
Earias vittella [37] = assay: Insecticidal activity against adult Earias vitella assessed as adult emergence at 10 ug/cm3 administered through artificial diet containing Abelmoschus esculentus seed powder (reference value: 88%)
Earias vittella [38] = assay: Insecticidal activity against adult Earias vitella assessed as adult emergence at 5 ug/cm3 administered through artificial diet containing Abelmoschus esculentus seed powder (reference value: 88%)
Spodoptera litura [39] = assay: Insecticidal activity against adult Spodoptera litura in compound-treated castor leaves assessed as adult deformity at 5 ug/cm2 relative to control
Earias vittella [40] = assay: Insecticidal activity against pupal stage of Earias vitella assessed as pupal mortality at 10 ug/cm3 administered through artificial diet containing Abelmoschus esculentus seed powder (reference value: 8%)
Spodoptera litura [41] = assay: Insecticidal activity against third-instar larval stage of Spodoptera litura in compound-treated castor leaves assessed as total larval duration time at 5 ug/cm2 (reference value: 12.4 +/- 0.48 days)
Spodoptera littoralis [42] = assay: Antifeedant activity against Spodoptera littoralis assessed as decrease in diet consumption at 200 ppm after 2 hr by leaf disk assay relative to control; set-up: scale not given: the % may be the effect or the level left

Compound `CC(=O)OC[C@@]12[C@@H](OC(C)=O)C[C@@H](C)[C@](C)([C@@H]3C[C@H]4C=CO[C@H]4O3)[C@H]1CCC[C@]21CO1` [CLERODIN] has an Activity (Spodoptera litura [1]) of 63.2%, a Time (Earias vittella [2]) of 6.6 days and an Activity (Spodoptera litura [3]) of 80%. The Time (Earias vittella [4]) was 9.9 days, the mortality (Earias vittella [5]) was 8% and the mortality at 5 µg/cm2 (Spodoptera litura [6]) was 24.5%. For the same compound, the Time (Earias vittella [7]) was 9.4 days, the mortality at 5 µg/cm2 (Spodoptera litura [8]) was 27% and the Activity (Spodoptera litura [9]) was 64%. For the same compound, the Activity (Earias vittella [10]) was 4%, the mortality (Earias vittella [11]) was 4% and the Time (Earias vittella [12]) was 6.4 days. For the same compound, the Time (Earias vittella [13]) was 6.6 days, the Activity (Earias vittella [14]) was 60.4 mg and the Activity (Spodoptera litura [15]) was 270.2 mg. It also gave an Activity (Spodoptera littoralis [16]) of 100%, a Time (Spodoptera litura [17]) of 10.9 days and a Time (Spodoptera litura [18]) of 11.6 days. It also gave a Time (Earias vittella [19]) of 8 days, an Activity (Spodoptera litura [20]) of 250.2 mg and a mortality at 10 µg/cm2 (Spodoptera litura [21]) of 27%. The mortality (Earias vittella [22]) was 28.5%, the Time (Spodoptera litura [23]) was 8 days and the Activity (Spodoptera litura [24]) was 72%. For the same compound, the Time (Earias vittella [25]) was 6.8 days, the mortality at 10 µg/cm2 (Spodoptera litura [26]) was 35.2% and the Time (Spodoptera litura [27]) was 8.4 days. The Activity (Spodoptera litura [28]) was 9.6%, the Activity (Earias vittella [29]) was 72.13% and the Time (Spodoptera litura [30]) was 7 days. It also gave a Time (Spodoptera litura [31]) of 8 days, a Time (Spodoptera litura [32]) of 14.8 days and a Time (Earias vittella [33]) of 7.2 days. The Activity (Earias vittella [34]) was 58 mg, the Activity (Earias vittella [35]) was 8% and the Activity (Earias vittella [36]) was 62.87%. It also gave an Activity (Earias vittella [37]) of 60%, an Activity (Earias vittella [38]) of 68.6% and an Activity (Spodoptera litura [39]) of 8%. For the same compound, the mortality (Earias vittella [40]) was 32% and the Time (Spodoptera litura [41]) was 14.3 days.

For `CC(=O)OC[C@@]12[C@@H](OC(C)=O)C[C@@H](C)[C@](C)([C@@H]3C[C@H]4C=CO[C@H]4O3)[C@H]1CC[C@H](OC(C)=O)[C@]21CO1` [3-EPICARYOPTIN], the Activity (Spodoptera littoralis [42]) was 100%, the Activity (Spodoptera litura [1]) was 56.8% and the Time (Earias vittella [2]) was 5.8 days. For the same compound, the Activity (Spodoptera litura [3]) was 82.6%, the Time (Earias vittella [4]) was 10.3 days and the mortality (Earias vittella [5]) was 12%. The mortality at 5 µg/cm2 (Spodoptera litura [6]) was 24%, the Time (Earias vittella [7]) was 10 days and the mortality at 5 µg/cm2 (Spodoptera litura [8]) was 26.5%. It also gave an Activity (Spodoptera litura [9]) of 64.8%, an Activity (Earias vittella [10]) of 8% and a mortality (Earias vittella [11]) of 8%. The Time (Earias vittella [12]) was 5.6 days, the Time (Earias vittella [13]) was 5.8 days and the Activity (Earias vittella [14]) was 57.4 mg. It also gave an Activity (Spodoptera litura [15]) of 261.6 mg, a Time (Spodoptera litura [17]) of 11 days and a Time (Spodoptera litura [18]) of 11.8 days. It also gave a Time (Earias vittella [19]) of 10.2 days, an Activity (Spodoptera litura [20]) of 250.2 mg and a mortality at 10 µg/cm2 (Spodoptera litura [21]) of 30%. For the same compound, the mortality (Earias vittella [22]) was 30%, the Time (Spodoptera litura [23]) was 6.4 days and the Activity (Spodoptera litura [24]) was 73.4%. It also gave a Time (Earias vittella [25]) of 6.2 days, a mortality at 10 µg/cm2 (Spodoptera litura [26]) of 36% and a Time (Spodoptera litura [27]) of 7.4 days. It also gave an Activity (Spodoptera litura [28]) of 12.8%, an Activity (Earias vittella [29]) of 79.76% and a Time (Spodoptera litura [30]) of 6 days. It also gave a Time (Spodoptera litura [31]) of 7.2 days, a Time (Spodoptera litura [32]) of 14.5 days and a Time (Earias vittella [33]) of 8.8 days. For the same compound, the Activity (Earias vittella [34]) was 53.2 mg, the Activity (Earias vittella [35]) was 8% and the Activity (Earias vittella [36]) was 73%. The Activity (Earias vittella [37]) was 52%, the Activity (Earias vittella [38]) was 60.4% and the Activity (Spodoptera litura [39]) was 8.8%. For the same compound, the mortality (Earias vittella [40]) was 40% and the Time (Spodoptera litura [41]) was 14 days.
